Test results as given in ChEMBL document CHEMBL2385015, “Alkaloids and polyketides from Penicillium citrinum, an endophyte isolated from the Moroccan plant Ceratonia siliqua” (J Nat Prod, 2013).
Active and inactive are the calls of the source. No cut-off for these calls is given here.

Tests used:
Escherichia coli = assay: Antibacterial activity against Escherichia coli ATCC 25922 at 64 ug/mL by broth microdilution method; assay type: functional, organism-based
Staphylococcus aureus = assay: Antibacterial activity against Staphylococcus aureus ATCC 29213 at 64 ug/mL by broth microdilution method; assay type: functional, organism-based
L5178Y = assay: Cytotoxicity against mouse L5178Y cells by MTT assay; assay type: functional, cell-based
Procedure, shortened: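 Growth of L5178Y mouse lymphoma cells measured by MTT (microculture tetrazolium) assay relative to untreated controls. Medium with 0.1% EGMME–DMSO served as negative control and the depsipeptide kahalalide F as positive control.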

Streptococcus pneumoniae = assay: Antibacterial activity against Streptococcus pneumoniae ATCC 49619 at 64 ug/mL by broth microdilution method; assay type: functional, organism-based

Row | Compound | Activity (Escherichia coli) | Activity (Staphylococcus aureus) | IC50 (L5178Y) | Activity (Streptococcus pneumoniae)
1 | COc1cc(O)c(C)c2c1[C@@H](c1ccc3n1C(=O)c1c-3[nH]c3ccccc3c1=O)O[C@@H](C)C2 [CITRIQUINOCHROMAN] | inactive | inactive | 6.1 µM | inactive
2 | COc1cc(O)c(C)c2cc(C)ncc12 | inactive | inactive | > 10 µM | inactive
3 | C[C@@H]1C[C@@](C)(O)Cc2ccc(CO)c(/C=C/C=C/C(=O)O)c21 | inactive | inactive | > 10 µM | inactive
4 | O=C1c2c([nH]c3ccccc3c2=O)C2CCCN12 (centres undefined) | inactive | inactive | > 10 µM | inactive
5 | CC(=O)c1c(CC(=O)O)cc(O)c(C)c1O | inactive | inactive | > 10 µM | inactive
6 | CC1=C[C@H](O)[C@H]2C[C@@H](CO)C[C@@H](C)[C@@H]2[C@H]1/C=C/C=C/C(=O)O | inactive | inactive | > 10 µM | inactive
